Test results published in ChEMBL document CHEMBL1149092, “Studies on pyrrolopyrimidines as selective inhibitors of multidrug-resistance-associated protein in multidrug resistance” (J Med Chem, 2004).

Columns and labels:
[1] = biological target: Multidrug resistance-associated protein 1 (Homo sapiens, UniProt P33527); test: Inhibitory activity against human transporter MRP1 (Multidrug resistance associated protein 1) expressed in COR.L23/R cell line
Procedure, shortened: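 Tritiated daunomycin (0.3 μCi/mL) accumulation in COR.L23/R cells (MRP-expressing human NSCLC MDR subline), seeded 48 h before the assay. Cells were washed and cell-associated radioactivity measured. 100% accumulation was set with 100 μM verapamil.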

[2] = biological target: ATP-dependent translocase ABCB1 (Mus musculus, UniProt P06795); test: Inhibitory activity against mouse transporter Pgp (P-glycoprotein) expressed in EMT6/AR1.0 cell line
Procedure, shortened: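 Accumulation protocol run as for MRP1, but in the Pgp-expressing murine mammary carcinoma EMT6/AR1.0 subline. IC50 is the mean of at least three experiments.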

[3] = tested on: Mus musculus; test: (§1) Half life in BALB/C mice at the dose of 20 mg/kg by i.v. administration; format: ADME, organism-based; set-up: dose 20 mg/kg, route intravenous; settings: in vivo, iv
Procedure, shortened: (§2)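 Female Balb/c mice, three to four per time point, were dosed iv, ip or po at 20–50 mg/kg. Blood was taken by cardiac puncture under anesthesia from 0.03 to 24 h. Plasma was methanol-extracted and analysed by HPLC. AUC (linear/log trapezoidal) and t1/2 were derived by noncompartmental analysis.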

[4] = tested on: Mus musculus; test: (§3) Area under curve when injected intravenously in BALB/C mice at a dose of 20 mg/kg; format: ADME, organism-based; set-up: dose 20 mg/kg, route intravenous; settings: in vivo, iv; procedure, shortened: as §2
[5] = tested on: Mus musculus; test: (§4) Maximal plasma concentration in BALB/C mice after 20 mg/kg intravenous dose; format: ADME, organism-based; set-up: dose 20 mg/kg, route intravenous; settings: in vivo; procedure, shortened: as §2
[6] = biological target: Cytochrome P450 3A4 (Homo sapiens, UniProt P08684); test: Inhibitory concentration to inhibit MRP1 in CYP 3A4 assay
[7] = as §1; format: ADME, organism-based; set-up: dose 20 mg/kg, route intravenous; settings: mouse, in vivo, iv; procedure, shortened: as §2
[8] = as §3; format: ADME, organism-based; set-up: dose 20 mg/kg, route intravenous; settings: BALB/C, mouse, in vivo, iv; procedure, shortened: as §2
[9] = as §4; format: ADME, organism-based; set-up: dose 20 mg/kg, route intravenous; settings: BALB/C, mouse, plasma; procedure, shortened: as §2
[10] = Area under curve when injected intraperitoneally in BALB/C mice at a dose of 20 mg/kg; format: ADME, organism-based; set-up: dose 20 mg/kg, route intraperitoneal; settings: mouse, in vivo, ip; procedure, shortened: as §2
[11] = Half life in BALB/C mice at the dose of 50 mg/kg by p.o. administration; settings: mouse, in vivo, po
[12] = Bioavailability in mouse (BALB/C) (dose 20 mg/kg i.p.); settings: in vivo, ip
[13] = Maximal plasma concentration in BALB/C mice after 50 mg/kg oral dose; format: ADME, organism-based; set-up: dose 50 mg/kg, route oral; settings: mouse; procedure, shortened: as §2
[14] = Area under curve when injected perorally in BALB/C mice at a dose of 50 mg/kg; format: ADME, organism-based; set-up: dose 50 mg/kg, route oral; settings: mouse, in vivo, po; procedure, shortened: as §2
[15] = Half life in BALB/C mice at the dose of 20 mg/kg by i.p. administration; format: ADME, organism-based; set-up: dose 20 mg/kg, route intraperitoneal; settings: mouse, in vivo, ip; procedure, shortened: as §2
[16] = Bioavailability in mouse (BALB/C) (dose 50 mg/kg p.o.); settings: in vivo, po
[17] = Maximal plasma concentration in BALB/C mice after 20 mg/kg intraperitoneal dose; format: ADME, organism-based; set-up: dose 20 mg/kg, route intraperitoneal; settings: mouse, ip; procedure, shortened: as §2
[18] = Half life in BALB/C mice at the dose of 50 mg/kg by p.o. administration; format: ADME, organism-based; set-up: dose 50 mg/kg, route oral; settings: mouse, in vivo, po; procedure, shortened: as §2
[19] = Half life in BALB/C mice at the dose of 50 mg/kg by i.p. administration; format: ADME, organism-based; set-up: dose 50 mg/kg, route intraperitoneal; settings: mouse, in vivo, ip; procedure, shortened: as §2

Cytochrome P450 3A4, sequence (P08684 whole entry): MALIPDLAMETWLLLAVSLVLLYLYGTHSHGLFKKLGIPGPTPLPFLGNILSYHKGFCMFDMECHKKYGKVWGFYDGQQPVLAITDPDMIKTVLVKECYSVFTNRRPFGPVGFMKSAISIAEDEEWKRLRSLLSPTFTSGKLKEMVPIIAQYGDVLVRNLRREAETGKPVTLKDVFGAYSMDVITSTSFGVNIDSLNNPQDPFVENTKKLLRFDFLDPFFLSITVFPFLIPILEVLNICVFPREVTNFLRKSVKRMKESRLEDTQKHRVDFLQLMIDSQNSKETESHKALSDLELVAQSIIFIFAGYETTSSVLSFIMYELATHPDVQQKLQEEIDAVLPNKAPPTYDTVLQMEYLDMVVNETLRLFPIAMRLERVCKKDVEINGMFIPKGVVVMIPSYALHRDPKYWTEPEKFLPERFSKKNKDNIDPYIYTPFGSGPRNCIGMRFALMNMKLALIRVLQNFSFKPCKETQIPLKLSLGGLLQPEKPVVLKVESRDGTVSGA
ATP-dependent translocase ABCB1, sequence (P06795 whole entry): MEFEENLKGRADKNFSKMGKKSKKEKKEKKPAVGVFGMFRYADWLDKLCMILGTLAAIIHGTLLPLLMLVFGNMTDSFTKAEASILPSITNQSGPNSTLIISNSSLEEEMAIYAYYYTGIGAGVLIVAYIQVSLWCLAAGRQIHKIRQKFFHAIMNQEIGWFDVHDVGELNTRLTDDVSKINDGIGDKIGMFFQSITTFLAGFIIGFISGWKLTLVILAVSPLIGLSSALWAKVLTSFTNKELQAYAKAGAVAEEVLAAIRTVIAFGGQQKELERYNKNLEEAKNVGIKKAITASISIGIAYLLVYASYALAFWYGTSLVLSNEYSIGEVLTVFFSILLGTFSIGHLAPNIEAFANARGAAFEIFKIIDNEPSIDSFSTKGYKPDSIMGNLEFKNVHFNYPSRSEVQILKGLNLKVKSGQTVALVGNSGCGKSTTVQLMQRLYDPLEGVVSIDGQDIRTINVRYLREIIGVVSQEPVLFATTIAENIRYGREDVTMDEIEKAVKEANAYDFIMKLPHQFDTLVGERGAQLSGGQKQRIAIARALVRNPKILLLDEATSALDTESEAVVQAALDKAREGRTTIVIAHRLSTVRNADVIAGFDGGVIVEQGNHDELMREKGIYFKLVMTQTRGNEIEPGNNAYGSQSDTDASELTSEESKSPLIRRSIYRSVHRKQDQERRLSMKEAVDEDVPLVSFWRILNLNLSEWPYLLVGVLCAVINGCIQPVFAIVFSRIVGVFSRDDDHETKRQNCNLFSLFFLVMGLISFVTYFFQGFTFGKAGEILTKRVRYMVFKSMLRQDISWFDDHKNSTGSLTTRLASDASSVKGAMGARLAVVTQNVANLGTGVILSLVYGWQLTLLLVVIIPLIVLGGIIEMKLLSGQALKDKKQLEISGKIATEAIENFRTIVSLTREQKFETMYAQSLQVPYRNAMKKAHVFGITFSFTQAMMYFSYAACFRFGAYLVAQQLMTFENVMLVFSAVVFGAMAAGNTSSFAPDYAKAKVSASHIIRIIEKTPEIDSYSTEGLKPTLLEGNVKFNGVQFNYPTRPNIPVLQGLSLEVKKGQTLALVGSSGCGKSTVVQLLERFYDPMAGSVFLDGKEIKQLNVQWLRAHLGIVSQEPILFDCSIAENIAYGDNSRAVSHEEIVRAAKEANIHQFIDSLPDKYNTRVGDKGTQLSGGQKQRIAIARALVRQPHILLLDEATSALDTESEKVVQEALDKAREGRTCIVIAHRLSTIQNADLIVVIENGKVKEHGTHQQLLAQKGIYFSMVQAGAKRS
Multidrug resistance-associated protein 1, sequence (P33527 whole entry): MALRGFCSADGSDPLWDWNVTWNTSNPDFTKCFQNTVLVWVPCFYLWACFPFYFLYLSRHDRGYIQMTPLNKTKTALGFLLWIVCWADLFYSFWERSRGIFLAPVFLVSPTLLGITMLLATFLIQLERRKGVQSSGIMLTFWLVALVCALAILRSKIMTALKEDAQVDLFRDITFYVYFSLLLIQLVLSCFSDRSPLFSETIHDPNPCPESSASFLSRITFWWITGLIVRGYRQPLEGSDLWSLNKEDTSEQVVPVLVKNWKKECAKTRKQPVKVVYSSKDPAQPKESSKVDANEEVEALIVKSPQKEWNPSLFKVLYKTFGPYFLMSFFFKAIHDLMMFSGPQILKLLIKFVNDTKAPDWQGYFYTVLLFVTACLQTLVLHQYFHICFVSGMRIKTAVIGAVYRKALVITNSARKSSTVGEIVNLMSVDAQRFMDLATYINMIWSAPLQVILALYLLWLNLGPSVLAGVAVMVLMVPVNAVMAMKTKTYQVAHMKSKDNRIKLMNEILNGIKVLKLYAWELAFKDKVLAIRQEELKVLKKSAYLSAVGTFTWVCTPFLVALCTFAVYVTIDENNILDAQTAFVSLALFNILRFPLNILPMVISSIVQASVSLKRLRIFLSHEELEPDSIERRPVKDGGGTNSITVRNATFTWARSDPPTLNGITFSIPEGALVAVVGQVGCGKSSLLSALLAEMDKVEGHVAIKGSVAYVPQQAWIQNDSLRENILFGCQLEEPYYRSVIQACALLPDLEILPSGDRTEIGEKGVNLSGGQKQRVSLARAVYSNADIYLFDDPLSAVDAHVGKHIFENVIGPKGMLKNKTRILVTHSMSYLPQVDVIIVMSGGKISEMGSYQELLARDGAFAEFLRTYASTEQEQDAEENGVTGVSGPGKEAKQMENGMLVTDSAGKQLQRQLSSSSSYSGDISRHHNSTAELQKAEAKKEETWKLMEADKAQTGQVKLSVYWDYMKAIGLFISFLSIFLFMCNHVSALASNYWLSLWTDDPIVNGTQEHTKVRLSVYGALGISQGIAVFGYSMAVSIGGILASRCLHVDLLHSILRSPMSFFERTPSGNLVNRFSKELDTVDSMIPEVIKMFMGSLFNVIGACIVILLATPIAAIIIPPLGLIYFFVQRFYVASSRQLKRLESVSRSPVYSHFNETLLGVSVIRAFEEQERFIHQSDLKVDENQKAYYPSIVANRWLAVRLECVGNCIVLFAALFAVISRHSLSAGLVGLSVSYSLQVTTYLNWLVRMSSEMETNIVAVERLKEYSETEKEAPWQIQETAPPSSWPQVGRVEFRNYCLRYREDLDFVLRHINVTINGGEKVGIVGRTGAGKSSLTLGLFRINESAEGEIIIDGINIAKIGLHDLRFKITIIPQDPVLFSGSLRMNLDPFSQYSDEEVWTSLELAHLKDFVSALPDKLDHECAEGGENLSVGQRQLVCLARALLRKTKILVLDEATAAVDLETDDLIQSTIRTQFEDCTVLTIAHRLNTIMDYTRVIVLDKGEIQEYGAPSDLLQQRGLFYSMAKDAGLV

Compound | IC50 [1] | IC50 [2] | also measured
Cc1nc(-c2c3n(c4c(N5CCN(CCc6ccccc6)CC5)ncnc24)CCCC3)no1 | 650 nM | 3.7 µM | 
N#Cc1c2n(c3c(N4CCN(CCc5c[nH]c6ccccc56)CC4)ncnc13)CCCC2 | 600 nM | 5.82 µM | 
N#Cc1c2n(c3c(N4CCN(S(=O)(=O)Cc5ccccc5)CC4)ncnc13)CCCC2 | 6650 nM | 14 µM | 
COc1cccc(CCN2CCN(c3ncnc4c(C#N)c5n(c34)CCCC5)CC2)c1 | 2300 nM | 16.2 µM | 
COc1cccc(CNC(=O)c2c3n(c4c(N5CCN(CCc6ccc(F)c(F)c6)CC5)ncnc24)CCCC3)c1OC | 43 nM | 3.7 µM | T1/2 [3]: 48 min; AUC [4]: 12 µg·h/mL; Cmax [5]: 4 µM; IC50 [6]: 2.44 µM
CC(=O)Nc1ccc(-c2nc(N3CCN(CCc4ccccc4)CC3)c3c(n2)c(C#N)c2n3CCCC2)cc1 | 570 nM | 23.7 µM | 
N#Cc1c2n(c3c(N4CCN(CCc5ccccc5)CC4)nc(-c4ccccc4)nc13)CCCC2 | 715 nM | 5 µM | 
N#Cc1c2n(c3c(N4CCN(CCc5ccc(F)c(F)c5)CC4)ncnc13)CCCC2 | 229 nM | 10.5 µM | 
N#Cc1c2n(c3c(N4CCN(CCc5cccc(Cl)c5)CC4)ncnc13)CCCC2 | 920 nM | 17.9 µM | 
c1ccc(CCN2CCN(c3ncnc4c(-c5ncccn5)c5n(c34)CCCC5)CC2)cc1 | 675 nM | > 50 µM | 
O=C(NCc1ccccn1)c1c2n(c3c(N4CCN(CCc5ccc(F)c(F)c5)CC4)ncnc13)CCCC2 | 61 nM | 3.4 µM | half-life ([7]; BALB/C): 150 min; AUC [8]: 7380 ng·h/mL; Cmax [9]: 11.4 µM; IC50 [6]: 30.1 µM
N#Cc1c2n(c3c(N4CCN(CCc5ccc(F)c(F)c5)CC4)nc(-c4ccncc4)nc13)CCCC2 | 105 nM | 1.31 µM | 
N#Cc1c2n(c3c(N4CCN(CC(=O)c5ccccc5)CC4)ncnc13)CCCC2 | 1850 nM | 23 µM | 
N#Cc1c2n(c3c(N4CCN(CCCc5ccccc5)CC4)ncnc13)CCCC2 | 7350 nM | 13 µM | 
N#Cc1c2n(c3c(NCCc4ccccc4)ncnc13)CCCC2 | 6300 nM | 16 µM | 
COc1ccc(CCN2CCN(c3ncnc4c(C#N)c5n(c34)CCCC5)CC2)cc1 | > 50000 nM |  | 
O=C(c1ccccc1)c1c2n(c3c(N4CCN(CCc5ccccc5)CC4)ncnc13)CCCC2 | 1370 nM | 10.7 µM | 
NC(=O)c1c2n(c3c(N4CCN(CCc5ccc(F)c(F)c5)CC4)ncnc13)CCCC2 | 138 nM | > 50 µM | AUC [10]: 13100 ng·h/mL; half-life [11]: 412 min; bioavailability [12]: 52%; Cmax [13]: 8.37 µM; AUC [14]: 44900 ng·h/mL; half-life [15]: 381 min; half-life [7]: 88.2 min; AUC [8]: 25000 ng·h/mL; Cmax [9]: 28 µM; IC50 [6]: 45.8 µM; bioavailability [16]: 71.6%; Cmax [17]: 4.43 µM

Compound | IC50 [1] | IC50 [2] | also measured
O=C(Nc1cccnc1)c1c2n(c3c(N4CCN(CCc5ccc(F)c(F)c5)CC4)ncnc13)CCCC2 |  | 4.95 µM | bioavailability [12]: 45.6%; Cmax [13]: 14.3 µM; AUC [14]: 56400 ng·h/mL; half-life [7]: 403 min; AUC [8]: 40600 ng·h/mL; half-life [18]: 225 min; Cmax [9]: 24.5 µM; half-life [19]: 269 min; bioavailability [16]: 55.5%
N#Cc1c2n(c3c(SCc4ccc(Cl)cc4)ncnc13)CCCCC2 | 3900 nM |  | 
N#Cc1c2n(c3c(N4CCN(CCc5cccc([N+](=O)[O-])c5)CC4)ncnc13)CCCC2 | 410 nM | 9.67 µM | 
N#Cc1c2n(c3c(N4CCN(CCc5ccc([N+](=O)[O-])cc5)CC4)ncnc13)CCCC2 | 523 nM | 12.9 µM | 
N#Cc1c2n(c3c(N4CCN(CCc5ccccc5)CC4)nc(I)nc13)CCCC2 | 887 nM | 13 µM | 
Cc1ccccc1-c1nc(N2CCN(CCc3ccc(F)c(F)c3)CC2)c2c(n1)c(C#N)c1n2CCCC1 | 620 nM | 18 µM | 
COC(=O)c1c2n(c3c(N4CCN(CCc5ccccc5)CC4)ncnc13)CCCC2 | 910 nM | 16.5 µM | 
CCC(=O)c1c2n(c3c(N4CCN(CCc5ccccc5)CC4)ncnc13)CCCC2 | 2800 nM | > 50 µM | 
CN(CCc1ccccc1)c1ncnc2c(C#N)c3n(c12)CCCC3 | 9000 nM | 33 µM | 
N#Cc1c2n(c3c(N4CCN(CCc5ccccc5Cl)CC4)ncnc13)CCCC2 | 955 nM | 10.6 µM | 
N#Cc1c2n(c3c(N4CCN(CCc5ccc(F)c(F)c5)CC4)nc(-c4cccnc4)nc13)CCCC2 | 218 nM |  | 
N#Cc1c2n(c3c(N4CCN(CCc5ccc(Cl)cc5)CC4)ncnc13)CCCC2 | 399 nM | 9.2 µM | 
N#Cc1c2n(c3c(N4CCN(CCc5ccccc5)CC4)ncnc13)CCCC2 | 690 nM | 9.63 µM | 
N#Cc1c2n(c3c(N4CCN(CCc5ccccc5[N+](=O)[O-])CC4)ncnc13)CCCC2 | 1410 nM | > 50 µM | 
N#Cc1c2n(c3c(NCCN4CCc5ccccc5C4)ncnc13)CCCC2 | 6350 nM | > 50 µM | 
CCNC(=O)c1c2n(c3c(N4CCN(CCc5ccc(F)c(F)c5)CC4)ncnc13)CCCC2 |  | 4.79 µM | AUC [10]: 14600 ng·h/mL; bioavailability [12]: 85%; Cmax [13]: 5.73 µM; AUC [14]: 21100 ng·h/mL; half-life [15]: 110 min; half-life [7]: 138 min; AUC [8]: 16900 ng·h/mL; half-life [18]: 474 min; Cmax [9]: 18.3 µM; bioavailability [16]: 50%; Cmax [17]: 7.34 µM
N#Cc1c2n(c3c(NS(=O)(=O)Cc4ccccc4)ncnc13)CCCC2 | 20900 nM | 5.4 µM | 
Cc1nc(-c2c3n(c4c(N5CCN(CCc6ccccc6)CC5)ncnc24)CCCC3)sc1C | 533 nM | 6 µM | 
